Test results from ChEMBL document CHEMBL5321212, “Design, synthesis, and evaluation of substituted alkylindoles that activate G protein-coupled receptors distinct from the cannabinoid CB1 and CB2 receptors” (Eur J Med Chem, 2023).
Calls of active or inactive are those of the source. The rule behind the calls is not given here.

What was measured:
Cell membrane [1] = test: Displacement of [3H]-WIN55212-2 from HEK293 cell membrane lacking CB1R and CB2R at 1 uM; format: subcellular; details: Homo sapiens
Cell membrane [2] = test: Displacement of [3H]-WIN55212-2 from HEK293 cell membrane lacking CB1R and CB2R assessed as inhibition constant for higher affinity site; format: subcellular; details: Homo sapiens
Summary of the method: (§1)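 HEK293 membranes (P2 fractions from independent cultures) incubated with [³H]WIN55212-2 plus increasing concentrations of competitor; specific binding determined by filtration. Ki derived from competition curves, fitted as one or two sites (high and low affinity) where curves were biphasic. n = 3–8 independent membrane preparations, each run in triplicate.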

Cell membrane [3] = test: Displacement of [3H]-WIN55212-2 from HEK293 cell membrane lacking CB1R and CB2R assessed as inhibition constant for lower affinity site; format: subcellular; details: Homo sapiens; summary of the method: as §1
[4] = (§2) Induction of [35S]GTPgammaS binding to HEK293 cell membrane lacking CB1R and CB2R by filtration assay; format: cell membranes, Homo sapiens
Summary of the method: (§3)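 [³⁵S]GTPγS binding to HEK293 cell membranes stimulated by compound. Gi/o dependence tested by pretreating cultured cells with pertussis toxin (100 ng/ml, 20 h). Where stated, CB1R antagonist […] (1 μM) or CB2R antagonist SR144528 (1 μM) was present. Mean ± SEM of n = 3–4 experiments, each in triplicate.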

[5] = Displacement of [3H]-WIN55212-2 from HEK293 cell membrane lacking CB1R and CB2R assessed as inhibition constant; format: cell membranes, Homo sapiens; summary of the method: as §1
HEK293 [6] = test: Induction of HA-tagged human CB2R internalization in HEK293 cells; format: functional, cell-based
Summary of the method: (§4)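 HEK293 cells stably expressing HA-tagged human CB2R exposed to compound at 3 μM. Internalization measured and expressed as % of vehicle control. Antagonism tested with AM630 (1 μM). Positive control CP55940 (1 μM). Mean ± SEM of 3–5 independent experiments. One-way ANOVA with Bonferroni post-test.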

HEK293 [7] = test: Induction of HA-tagged human CB1R internalization in HEK293 cells; format: functional, cell-based
Summary of the method: as §4, with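 “CB1R” for “CB2R”, “[…]” for “AM630”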

HEK293 [8] = test: as §2; format: cell membranes; details: Homo sapiens; summary of the method: as §3
HEK293 [9] = test: Induction of [35S]GTPgammaS binding to HEK293 cell membrane lacking CB1R and CB2R in presence of SR144528 by filtration assay; format: cell membranes; details: Homo sapiens; summary of the method: as §3
Cell membrane [10] = test: Displacement of [3H]-WIN55212-2 from HEK293 cell membrane lacking CB1R and CB2R in presence of GTPgammaS by filtration assay; format: subcellular; details: Homo sapiens
Summary of the method: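 HEK293 membranes incubated with [³H]WIN55212-2 and test compound, with or without GTPγS (20 μM). Specific binding determined by filtration assay. Mean ± SEM of n = 3–4 experiments, each in triplicate.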

HEK293 [11] = test: Induction of [35S]GTPgammaS binding to HEK293 cell membrane lacking CB1R and CB2R in presence of SR141716 by filtration assay; format: cell membranes; details: Homo sapiens; summary of the method: as §3

Row | Structure (SMILES) | KiH (Cell membrane [2]) | KiL (Cell membrane [3]) | Ki [5] | also measured
1 | COc1ccc2c(c1)c(C(=O)c1ccc(C)c3ccccc13)c(C)n2CCN1CCOCC1 |  |  |  | Activity (Cell membrane [1]): inactive
2 | Cc1ccc(C(=O)c2c(C)n(CCN3CCOCC3)c3cnccc23)c2ccccc12 | 5.8 nM | 2.1 µM |  | 
3 | COc1ccc2c(C(=O)c3ccc(C)c4ccccc34)c(C)n(CCN3CCOCC3)c2c1 |  |  | 0.113 µM | EC50 [4]: 0.229 µM
4 | Cc1c(C(=O)c2cccc3ccccc23)c2ccccc2n1C | 2.1 nM | 1 µM |  | 
5 | Cn1cc(C(=O)N2CCCc3ccccc32)c2ccccc21 |  |  |  | Activity (Cell membrane [1]): inactive
6 | Cc1ccc(C(=O)c2c(C)n(CCN3CCOCC3)c3cc(Cl)ccc23)c2ccccc12 |  |  | 0.0035 µM | EC50 [4]: 0.0035 µM
7 | Cc1ccc(C(=O)c2c(C)n(C)c3ccccc23)c2ccccc12 | 0.8 nM | 2.6 µM |  | 
8 | CCn1cc(C(=O)c2ccc(C)c3ccccc23)c2ccccc21 |  |  | 0.102 µM | 
9 | Cc1c(C(=O)c2cccc3ccccc23)c2cccc3c2n1[C@@H](CN1CCOCC1)CO3 | 0.027 nM | 0.0072 µM |  | 
10 | Cc1ccc(C(=O)c2c(C)n(C3CC3)c3ccccc23)c2ccccc12 |  |  | 0.118 µM | 
11 | CC1=C(CCN2CCOCC2)c2ccccc2/C1=C/c1cccc2ccccc12 |  |  | 0.466 µM | 
12 | Cc1ccc(C(=O)c2c(C)n(CC(F)(F)F)c3ccccc23)c2ccccc12 |  |  | 0.0018 µM | Activity (HEK293 [6]): Active; Activity (HEK293 [7]): inactive
13 | C1=C(CCN2CCOCC2)c2ccccc2/C1=C/c1cccc2ccccc12 |  |  | 3.4 µM | 
14 | CCn1c(C)c(C(=O)c2ccc(OC)cc2)c2ccccc21 |  |  |  | Activity (Cell membrane [1]): inactive
15 | Cc1ccc(C(=O)c2c(C)n(CCN3CCOCC3)c3ccc(Cl)cc23)c2ccccc12 | 10 nM | 2.3 µM |  | 
16 | Cc1c(C(=O)c2cccc3ccccc23)c2cccc3c2n1[C@H](CN1CCOCC1)CO3 |  |  |  | Activity (Cell membrane [1]): inactive
17 | CCCn1c(C)c(C(=O)c2ccc(C)c3ccccc23)c2ccccc21 |  |  | 0.095 µM | 
18 | C1=C(CCN2CCOCC2)c2ccccc2/C1=C\c1cccc2ccccc12 |  |  | 0.437 µM | Activity (HEK293 [8]): Active
19 | CCCn1cc(C(=O)c2ccc(C)c3ccccc23)c2ccccc21 |  |  | 0.319 µM | 
20 | CC1=C(CCN2CCOCC2)c2ccccc2/C1=C\c1cccc2ccccc12 |  |  | 0.466 µM | Activity (HEK293 [8]): Active
21 | Cc1ccc(C(=O)c2c(C(F)(F)F)n(CCN3CCOCC3)c3ccccc23)c2ccccc12 |  |  | 0.972 µM | 
22 | Cc1ccc(C(=O)c2c(C)n(CCN3CCOCC3)c3cc(Cl)cc(Cl)c23)c2ccccc12 |  |  |  | Activity (Cell membrane [1]): inactive
23 | Cc1ccc(C(=O)c2c(C)n(CCN3CCOCC3)c3ncccc23)c2ccccc12 | 0.4 nM | 0.382 µM |  | EC50 [4]: 0.0011 µM; Activity (HEK293 [6]): Active; Activity (HEK293 [7]): Active
24 | Cc1ccc(C(=O)c2c3n(c4ccccc24)CCCC3)c2ccccc12 | 5.5 nM | 2.6 µM |  | Activity (HEK293 [6]): Active; Activity (HEK293 [7]): Active
25 | Cc1ccc(C(=O)c2c(C)n(CCN3CCOCC3)c3ccccc23)c2ccccc12 | 0.8 nM | 0.09 µM |  | Activity (HEK293 [6]): Active; Activity (HEK293 [7]): Active
26 | CCn1c(C)c(C(=O)c2ccc(C)c3ccccc23)c2ccccc21 | 1.5 nM | 0.085 µM |  | Activity (HEK293 [9]): Active; EC50 [4]: 0.005 µM; Activity (Cell membrane [10]): Active; Activity (HEK293 [6]): Active; Activity (HEK293 [7]): inactive; Activity (HEK293 [11]): Active
